In the library only some 1.5% were active in any assay of this set; here they are far more common.
APJ agonist: agonists of human APJ apelin receptor; CHO-K1 APJ PathHunter beta-arrestin, luminescence; 0% DMSO wells, 100% apelin; activation, % at 20 µM; AID 2520; 330,000 tested, 0.11% active;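 active = activation more than six SD over the plate average, tested at 20 µM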
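Test system: CHO-K1 APJ beta-arrestin complementation cell line | Compound: Single test compound dose, 20 µM final, 1% DMSO | Incubation: Compound 90 min 25 °C, reagent 1 h | Measured by: beta-gal luminescence | Read-out basis: APJ–arrestin association signal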
CXCR6 inh: inhibitors of human CXCR6 receptor. O00574. CHO-K1 PathHunter CXCR6 beta-arrestin, luminescence. inhibition, % at 20 µM. 360,000 tested, 0.36% active. AID 602244; in the data active = inhibition above about 34%, passing the limit was not always enough;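 note: antagonist mode with CXCL16 agonist at 10 nM final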
Target sequence (O00574 whole entry, looked up): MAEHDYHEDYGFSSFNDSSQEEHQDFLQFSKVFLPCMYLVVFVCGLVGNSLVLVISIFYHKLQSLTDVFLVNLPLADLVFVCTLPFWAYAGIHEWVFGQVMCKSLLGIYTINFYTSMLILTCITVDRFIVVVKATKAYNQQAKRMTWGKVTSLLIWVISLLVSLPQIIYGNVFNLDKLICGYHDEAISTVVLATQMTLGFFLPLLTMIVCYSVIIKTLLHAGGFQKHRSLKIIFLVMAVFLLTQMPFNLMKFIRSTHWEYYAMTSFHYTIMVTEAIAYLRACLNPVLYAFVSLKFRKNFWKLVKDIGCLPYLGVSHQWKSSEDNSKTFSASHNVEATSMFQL
APJ antagonist: APJ receptor antagonism. P35414. CHO-K1 APJ beta-arrestin complementation, luminescence. inhibition, % at 20 µM. 330,000 tested, 0.32% active;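 active = inhibition above about 40% at 20 µM, limit read from the data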;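 note: cells challenged with 10 nM apelin-13 agonist together with compound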
EBI2 antag: blocks human EBI2 receptor beta-arrestin signaling. EBI2 beta-arrestin recruitment, luminescence, 7a,25-OHC stimulated. inhibition, % at 5 µM. 360,000 tested, 0.81% active. AID 651636; in the data active = inhibition above about 38%;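 note: enzyme fragment complementation signal reports receptor beta-arrestin coupling in cells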
CCR6 antag: blocks CCL20-driven beta-arrestin recruitment at human CCR6. P51684. CHO-K1 CCR6 PathHunter beta-arrestin, luminescence, CCL20-stimulated. inhibition, % at 20 µM. 340,000 tested, 0.49% active. AID 493098;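 active = compounds whose inhibition of the agonist-driven luminescence signal at 20 µM reaches about 50%, limit read from the data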;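 note: cells stimulated with CCL20 at 14 nM final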
EBI2 conf: EBI2 (human) antagonism, single concentration confirmation | 2,400 tested, 29% active | inhibition, % at 5 µM | AID 651997 | shares compounds with EBI2 antag | EBI2 beta-arrestin luminescence, 7a,25-OHC antagonism;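 active = inhibition of at least 50%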
EBI2 ag: EBI2 agonism counter-screen. activation, % at 5 µM. EBI2-expressing cells, agonist mode, luminescence, 60 min; 0% vehicle, 100% 7α,25-dihydroxycholesterol control. 2,400 tested, under 10 active. shares compounds with EBI2 antag;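 active = activation of at least 50%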
bGal cs: counter-screen for EBI2 antagonists: E. coli beta-galactosidase inhibition | inhibition, % at 5 µM | 2,400 tested, 1% active | AID 652176 | purified beta-galactosidase, luminescent Galacton Star, 15 min | shares compounds with EBI2 antag;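 active = replicate-average signal at least 3 plate SD below neutral wells, shown as high inhibition, flagging enzyme-inhibiting false positives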;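 note: higher means stronger loss of beta-gal luminescence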
Each line names hits and unclear results; the compound was inactive in the other large screens (follow-up assays come after a bar, where shown).

C=CCN1CCN(C(=O)c2ccc(-c3ccccc3)cc2)CC1	EBI2 antag 77 | EBI2 conf inactive | EBI2 ag inactive | bGal cs inactive
CCC(=O)n1nc(-c2ccc(Cl)cc2)nc1SC	none
NCCCC[C@H]1CNC(=O)C(=O)N1CCC12CC3CC(CC(C3)C1)C2	none
Cc1cn(CC(=O)N2CCN(c3ccccn3)CC2)c(=O)[nH]c1=O	none (no result: APJ agonist, APJ antagonist)
O=c1[nH]c(CN2CCN(S(=O)(=O)c3ccccc3C(F)(F)F)CC2)nc2sc3c(c12)CCCC3	EBI2 antag 59 | EBI2 conf inactive | EBI2 ag inactive | bGal cs inactive
Cc1cccc(NC(=O)C(=O)NCCCc2ccccc2)c1	none (no result: CXCR6 inh, EBI2 antag, CCR6 antag)
O=C(COc1ccc(Cl)cc1)N1CCN(C(=O)c2cccs2)CC1	EBI2 antag 80 | EBI2 conf inactive | EBI2 ag inactive | bGal cs inactive
COCCN1C(=O)c2cc(C(=O)Nc3ccc(C)c(F)c3)ccc2C1Nc1ccc(C)c(F)c1 (configuration not stated)	EBI2 antag 86.4 | EBI2 conf 64.8 | EBI2 ag inactive | bGal cs inactive
CC(=NNC(=O)CCC(=O)Nc1ccccc1Cl)c1ccco1	none
CCCOC(=O)c1c(NC(=O)/C=C/c2cnn(C)c2C)sc(C(=O)OCC)c1C	none
Cc1nn(Cc2ccc(Cl)cc2Cl)c(C)c1NC(=O)c1ccc(COc2cc(Cl)ccc2Cl)o1	EBI2 antag 47.4 | EBI2 conf inactive | EBI2 ag inactive | bGal cs inactive
CCOC(=O)c1ccc(S(=O)(=O)N2CCN(C(=O)c3cc(=O)c4ccccc4o3)CC2)cc1	EBI2 antag 60 | EBI2 conf inactive | EBI2 ag inactive | bGal cs inactive
S=c1[nH]c(-c2ccc(Br)cc2)cn1CCc1ccccc1	EBI2 antag 56.6 | EBI2 conf inactive | EBI2 ag inactive | bGal cs inactive
CCCNC(=O)c1cc(C2CCCN(C(=O)C3CCCCC3)C2)on1 (configuration not stated)	none (no result: APJ agonist, APJ antagonist, CCR6 antag)
COCCn1c(SCc2ccc(OC)c(F)c2)nnc1-c1ccncc1	none
CCCc1nc2c(C)cc(Br)cn2c1Cc1ccc(OC)cc1C	none (no result: APJ agonist, APJ antagonist, CCR6 antag)
Cc1ccc(Sc2cc(NCCCO)c([N+](=O)[O-])c3nonc23)cc1	EBI2 antag 53.1 | EBI2 conf inactive | EBI2 ag inactive | bGal cs inactive
O=C(Cn1cc(C(F)(F)F)ccc1=O)NCc1ccc(F)cc1	none
COc1ccccc1C(=O)N=Nc1c(O)[nH]c2ccc([N+](=O)[O-])cc12	none (no result: APJ agonist, APJ antagonist)
COc1ccc(CN2CCNC(=O)C2CC(=O)NCc2cn3ccc(C)cc3n2)c(OC)c1 (configuration not stated)	none
COc1cc2ccccc2cc1C(=O)NC1CCCC1	none
c1ccc(OCCN2CCN(C(c3ccccc3)c3ccccc3)CC2)cc1	EBI2 antag 45 | EBI2 conf inactive | EBI2 ag inactive | bGal cs inactive
CCOC(=O)C1=C(O)/C(=C/c2ccc(OCC(=O)O)c(OCC)c2)SC1=Nc1ccc(OC)cc1	none
CCN(CC)CC(=O)Nc1c(C#N)cnn1-c1ccccc1	none
CCOC(=O)Nc1nnc(/C=C/c2ccc(OC)cc2)s1	none
CCOc1ccc(CCNC(=O)c2ccc(CS(=O)Cc3ccc(Cl)cc3)o2)cc1 (configuration not stated)	EBI2 antag 46 | EBI2 conf inactive | EBI2 ag inactive | bGal cs inactive
O=C(/C=C/c1ccc2c(c1)OCO2)N1CCN(c2n[nH]c(=O)[nH]c2=O)CC1	none
COc1ccc(S(=O)(=O)N2CCN(C(=O)c3cc(-c4ccc(Br)cc4)n[nH]3)CC2)cc1OC	EBI2 antag 71.9 | EBI2 conf inactive | EBI2 ag inactive | bGal cs inactive
CSc1ccc(/C=N/NC(=O)CN2CCN(Cc3ccccc3)CC2)cc1	EBI2 antag 50 | EBI2 conf inactive | EBI2 ag inactive | bGal cs inactive
Cc1ccc(/C=N/NC(=O)Cc2cccn2C)cc1	EBI2 antag 46 | EBI2 conf inactive | EBI2 ag inactive | bGal cs inactive
COc1ccc(Br)c(C(=O)OCC(=O)NC2CCCCCCC2)c1	none (no result: APJ agonist, APJ antagonist, CCR6 antag)
O=C1c2c(-c3ccc(Br)cc3)noc2CCN1Cc1cn(Cc2cccnc2)nn1	none (no result: APJ agonist, CXCR6 inh, APJ antagonist, CCR6 antag)
Cc1ccc(/C=C/C(=O)N2CCN(c3cccc(C(F)(F)F)c3)CC2)cc1	EBI2 antag 83 | EBI2 conf 76 | EBI2 ag inactive | bGal cs inactive
COc1ccc(C(=O)NNC(=O)CSc2nnc(-c3ccc(O)cc3)n2C)cc1	EBI2 antag 69 | EBI2 conf inactive | EBI2 ag inactive | bGal cs inactive
CC(C(=O)O)n1nc(-c2ccccc2)c2ccccc21 (configuration not stated)	none
COc1ccc(C2=NOC(Cn3nc(C(=O)NCc4ccc(C)cc4)cc3-c3ccccc3)C2)cc1 (configuration not stated)	EBI2 antag 44 | EBI2 conf inactive | EBI2 ag inactive | bGal cs inactive
O=C(/C=C/c1cccc([N+](=O)[O-])c1)N1CCN(S(=O)(=O)c2cccs2)CC1	EBI2 antag 47.1 | EBI2 conf inactive | EBI2 ag inactive | bGal cs inactive
CC(=O)N1CCN(C(=O)COc2ccc(Br)cc2)CC1	none
Cc1nc2c(C)cccn2c(=O)c1NC(=O)c1cccc2ccccc12	none
Cc1ccc(NC(=O)c2cc(N3C(=O)CCC3=O)ccc2N2CCOCC2)cc1	none
Cc1cc(NC(=O)CSc2nc3cc(Cl)ccc3o2)no1	none
COc1cc(/C=N/OCC(=O)NC23CC4CC(CC(C4)C2)C3)ccc1OCc1ccccc1	EBI2 antag 45 | EBI2 conf inactive | EBI2 ag inactive | bGal cs inactive
COc1cnc(-c2ccccc2)nc1Oc1cccc(C)c1C	none
COc1nc(C)nc(Cl)c1NC1=NCCN1	none
COc1ccc(C2=CC(=O)C[C@H](c3ccc(Cl)cc3)C2)cn1	EBI2 antag 50 | EBI2 conf inactive | EBI2 ag inactive | bGal cs inactive
CC(C)NC(=O)c1cc(=O)n(C)c(=O)n1C	none
CN1C2CCC1/C(=C\c1ccc(F)cc1)C(=O)/C2=C/c1ccc(F)cc1	none
O=C(Nc1ccc2ccccc2n1)c1ccc(Cl)cc1	EBI2 antag 61 | EBI2 conf inactive | EBI2 ag inactive | bGal cs inactive
O=C(c1ccc(-c2ccccc2)cc1)N1CCCC1	none
Cc1ccc(N=C2NC(=O)/C(=C/c3cccnc3)S2)cc1C	EBI2 antag 46.9 | EBI2 conf inactive | EBI2 ag inactive | bGal cs inactive

High-throughput results as filed in PubChem.
